Source: PubChem BioAssay
Many of the other results were omitted from the sample, so hits are more common in it than they were.
bCat KO growth: beta-catenin-lacking colon tumor cell growth suppression | HCT116 beta-catenin knockout viability, CellTiter-Glo, 60 h; stronger effect = lower value | actives 1.5% (n = 140,000) | viability, % at 10 µM;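 active means viability at or under a set limit, the compound median less 4 SD, cut at about 6% in these data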;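 further: 0% = Hyamine 1622 control at 20 µM and 100% = untreated cell control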
HCT116 PTEN-null: growth suppressors of cells with PTEN tumor suppressor deletion | viability, % at 10 µM | actives 1.2% (n = 140,000) | HCT116 PTEN-null viability, CellTiter-Glo, 60 h; stronger effect = lower value;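 active means viability at or below a set limit, 4 SD under the median of all tested compounds, cut at about 3.7% in these data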;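 further: PTEN knockout HCT116 line with beta catenin targeted HCT116 as companion control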
HUVEC inhibit: inhibitors of human endothelial cell proliferation | AID 648 | actives 1.1% (n = 86,000) | HUVEC proliferation, CellTiter-Glo luminescence, 72 h; stronger effect = lower value | viability, % at 10 µM (by protocol);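 active means viability at or below 30%; inactive means viability above 30%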;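 further: 100% = median luminescence of DMSO-only cell control wells on each plate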
Fibroblast inh: blocks proliferation of human lung fibroblasts. LL 47 human lung fibroblast viability, ATP luminescence; stronger effect = lower value. viability, % at 10 µM. actives 1.1% (n = 85,000);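 active means viability at or below 50% in the single dose screen; inactive means viability above 50%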;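 further: compound exposure lasted 72 h before the ATP readout; 100% = median luminescence of untreated cell-only wells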
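material = human LL 47 lung fibroblast cells | dosing = compounds added from tenfold dosing solution, 0.1% DMSO final | timing = overnight cell rest, 72 h compound treatment at 37 °C | measured by = CellTiter-Glo luminescence measuring cellular ATP | evaluation = % viability versus median cells-only luminescence | control set = cell-only wells, no compound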
H69AR inhibit: blocks growth of human H69AR lung tumor cells; H69AR lung tumor viability, ATP luminescence, 72 h; stronger effect = lower value; viability, % at 10 µM; actives 6% (n = 85,000); AID 598;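 active means viability at or below 40%; inactive means viability above 40%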;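 further: multidrug resistant small cell line overexpressing MRP-1 efflux transporter; 100% = mean luminescence of untreated control wells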
* hit, by the source's call; / = no result shown.

SMILES	bCat KO growth	HCT116 PTEN-null	HUVEC inhibit	Fibroblast inh	H69AR inhibit
CCn1c(=O)n(-c2ccc(Cl)cc2)c(=O)c2c3c(sc21)COC(C)(C)C3	72	74	101	103	54
Cc1ccc(C2Nc3cccc4cccc(c34)N2)s1	99	102	/	/	/
COC(=O)c1cc(OC)c(OC)cc1NC(=O)c1ccccc1	21	60	71	99	39*
N#CC1=C(SCC(=O)NC2CC2)NC(=O)C(C#N)C12CCCCC2 (stereo not drawn)	95	101	84	95	100
Fc1cccc(NC(=S)NCCN2CCOCC2)c1	100	97	/	/	/
CC(C)c1[nH]nc2c1C(c1cccs1)C(C#N)=C(N)O2 (stereo not drawn)	57	58	71	80	40*
CCOC(=O)c1c(C)[nH]c(C(=O)OCC(=O)Nc2cc(C)c(Cl)cc2OC)c1C	1.6*	1.5*	/	/	/
O=C1C(=O)c2c(C(=O)c3ccccc3)coc2-c2ccccc21	1.8*	1.5*	3.2*	36*	0.5*
CN(Cc1cc2ccccc2[nH]c1=O)S(C)(=O)=O	88	86	90	108	101
O=C(OCn1ncc(Cl)c(Cl)c1=O)c1cccc(C(F)(F)F)c1	8	8	/	/	/
Cc1cc(S(=O)(=O)Nc2cc(C)c(O)c(C)c2)c(C)s1	1.9*	2.1*	88	91	89
COc1ccc(-c2coc3cc4oc(=O)cc(C)c4cc23)cc1F	32	29	/	/	/
CCOC(=O)c1cc(NC(=O)N(CC)CC)c(C)nc1C	98	100	86	94	89
Cc1c(C(=O)NC2CCCc3ccccc32)oc2ccc(S(=O)(=O)N3CCOCC3)cc12 (stereo not drawn)	75	72	68	80	38*
Cc1ccc2c(c1)c1cccc3c1n2CCN3CCC(N)=O	73	61	21*	86	95
COc1ccc(Nc2nc(C(F)(F)F)nc(C)c2C#N)cc1	95	95	/	/	/
Cc1nn(C)c(C)c1/C=N/NC(=O)CCn1nc(C)c([N+](=O)[O-])c1C	94	95	/	/	/
COc1cccc(C(=O)Nc2ccc(N3CCN(Cc4ccccc4)CC3)cc2)c1	66	77	104	99	70
COc1cccc(NC(=O)CC2C(=O)NC3CCCCC3N2C(=O)c2ccc(F)cc2)c1 (stereo not drawn)	89	91	89	92	95
CCOC(=O)c1ccc(NC(=O)CCc2nc(-c3ccccc3)no2)cc1	89	88	66	103	109
Cc1ccc2cccc(N=Cc3c(C)[nH]n(-c4ccccc4)c3=O)c2n1	2.8*	2.5*	/	/	/
Cc1nc(N)sc1C(=O)N/N=C/c1c[nH]c2ccccc12	43	40	/	/	/
COc1ccc(CCN2C(=O)c3[nH]nc(-c4ccccc4O)c3C2c2cccc(O)c2)cc1OC (stereo not drawn)	83	74	97	94	84
O=C1/C(=C/c2cccnc2)Oc2cc(OS(=O)(=O)c3ccc(Cl)cc3)ccc21	88	89	91	98	87
Cc1cc(C)cc(OCC(=O)OC/C(O)=C(\C#N)c2nc3ccccc3[nH]2)c1	3.9*	6	/	/	/
SMILES	bCat KO growth	HCT116 PTEN-null	HUVEC inhibit	Fibroblast inh	H69AR inhibit
COc1ccc(S(=O)(=O)N2c3cc(Cl)ccc3Oc3nc4ccccc4nc32)cc1	13	13	48	56	29*
CCOC(=O)c1[nH]c(C)c(C(=O)OC(C)C(=O)Nc2ncc(Cl)cc2Cl)c1C (stereo not drawn)	52	42	79	96	26*
CCOC(=O)c1[nH]c(C)c(C(=O)NCc2ccc(C)cc2)c1C	91	68	59	97	91
CC12CNCC(C)(CN(C(c3ccccc3)c3ccccc3)C1)C2	54	57	88	87	50
Cc1cc(NC(=O)c2ccccc2F)n(-c2nc3ccccc3[nH]2)n1	74	71	92	70	41
CC(=O)C1=C(C)NC(C)=C(C(C)=O)C1c1ccc(-c2ccccc2Cl)o1	61	71	89	94	80
Cc1ccc(/C(C#N)=C\c2ccc(N3CCOCC3)o2)cc1	54	69	/	/	/
CCOc1ccc(N(CC(=O)Nc2ccc(C)c(C)c2)S(=O)(=O)c2c(C)noc2C)cc1	29	27	67	90	48
Brc1ccc(-c2nc(N/N=C/c3cccnc3)c3ccccc3n2)cc1	50	39	61	60	11*
CCOC(=O)N1CCN(S(=O)(=O)c2ccc(C(=O)NNc3nc4ccc(Cl)cc4s3)cc2)CC1	4.4*	3.6*	/	/	/
O=C(CSc1nnc(-c2cccs2)n1-c1ccccc1)NCC1CCCO1 (stereo not drawn)	94	98	106	98	92
Cc1cc(C(F)(F)F)n2nc(C)c(-c3ccc(Cl)cc3)c2n1	88	98	/	/	/
CCCCCCc1cc2cc(-c3nnc(-c4ccccc4OC)o3)c(=O)oc2cc1O	12	4	63	72	3.0*
COc1cc2nc(NCCN3CCOCC3)n3nc(-c4ccccc4)nc3c2cc1OC	/	/	83	106	66
CCc1ccc(C(=O)Cn2ncc(Cl)c(Cl)c2=O)cc1	4.8*	3.0*	6.8*	29*	6.1*
COc1cccc(-c2nnc(NC(=O)c3ccccc3Br)o2)c1	/	/	78	93	34*
CC(C)N=c1scc(-c2ccco2)n1/N=C/c1ccc(O)c(O)c1	77	72	47	48*	31*
COc1ccc(CCNC(=O)Cn2c(=O)cnc3ccccc32)cc1	35	43	60	62	25*
Cc1ccccc1OCc1nc(-c2ccc(NC(=O)c3ccco3)cc2)no1	87	94	70	94	93
CCOc1ccc(S(=O)(=O)N2c3ccccc3CC2C)cc1 (stereo not drawn)	13	13	48	52	25*
CCCCCn1c(CN2CCN(c3cccc(Cl)c3)CC2)nc2c1c(=O)[nH]c(=O)n2C	60	48	64	84	39*
CCc1cccc(CC)c1NC(=O)COn1nnc2ccc(C(F)(F)F)cc21	95	92	/	/	/
Cn1c(C(=O)N2CCCC(C(=O)NCCCSC3CCCCC3)C2)cc2sccc21 (stereo not drawn)	71	67	71	94	29*
C=CCn1c(O)c(N=NC(=S)Nc2ccc(OC)cc2)c2ccccc21	18	11	50	54	35*
CN1CCN(NC(=O)c2cccc(Br)c2)CC1	91	96	/	/	/
SMILES	bCat KO growth	HCT116 PTEN-null	HUVEC inhibit	Fibroblast inh	H69AR inhibit
Cn1cc([N+](=O)[O-])c(C(=O)Nc2cc(Oc3ccccc3)cc([N+](=O)[O-])c2)n1	1.6*	1.7*	/	/	/
O=C(/C(=C/c1ccc(Cl)cc1)c1nc2ccccc2[nH]1)c1cccs1	1.9*	1.9*	/	/	/
CCCSc1nnc(NC(=O)Nc2ccc(F)cc2)s1	42	41	47	47*	11*
CCOC(=O)c1[nH]c(C)c(C(=O)Nc2ccc(F)cc2)c1C	99	102	100	99	84
O=C(CCS(=O)(=O)c1ccccc1)Nc1nc(-c2ccccn2)cs1	/	/	70	56	4.0*
CCOc1ccc(N(CC(=O)Nc2cccc(Cl)c2)S(=O)(=O)c2c(C)noc2C)cc1	28	23	80	73	30*
COc1ccc(Nc2ncnc3c2oc2ccccc23)cc1	85	80	91	98	39*
COc1ccccc1N1CCN(CC(=O)Nc2cc(C)nn2-c2nc(C)cc(C)n2)CC1	/	/	38	37*	19*
COc1cccc(C2CC3(CC(C)(C)NC(=S)N3)Oc3cc(O)ccc32)c1 (stereo not drawn)	77	70	/	/	/
